The source made the active and inactive calls. The rule behind the calls is not given here.
Experiments:
Type in all cases: functional, cell-based
[1] = system: HeLa; assay: Cytotoxicity against human HeLa cells after 48 hrs by […]
Procedure, shortened: (§1)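 MTS read-out. Cells were seeded at (2−5) × 10^3 per well, depending on growth rate, and attached overnight. Medium was then replaced with medium holding serial dilutions of compound from 100 mM DMSO stocks, with 0.1% DMSO vehicle and cisplatin control. Plates were incubated 48 h at 37 °C in humidified 5% CO2. MTS was added for 90 min at 37 °C in the dark, and absorbance read at 490 nm. Triplicate runs gave IC50.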

[2] = system: HCT-116; assay: Cytotoxicity against human HCT116 cells at 50 uM after 48 hrs by […]
Procedure, shortened: (§2)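 Single concentration of 50 μM tested in the MTS proliferation assay. Cells were seeded at (2−5) × 10^3 per well and attached overnight. Compound was diluted in medium from 100 mM DMSO stock, alongside a 0.1% DMSO vehicle. Plates were incubated 48 h at 37 °C in humidified 5% CO2. MTS was added for 90 min at 37 °C, then absorbance read at 490 nm. Run in triplicate.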

[3] = system: T-24; assay: Cytotoxicity against human T24 cells at 50 uM after 48 hrs by […]; procedure, shortened: as §2
[4] = system: A549; assay: Cytotoxicity against human A549 cells at 50 uM after 48 hrs by […]; procedure, shortened: as §2
[5] = system: MCF7; assay: Cytotoxicity against human MCF7 cells at 50 uM after 48 hrs by […] assay; procedure, shortened: as §2
[6] = system: HeLa; assay: Cytotoxicity against human HeLa cells at 50 uM after 48 hrs by […]; procedure, shortened: as §2
[7] = system: MCF7; assay: Cytotoxicity against human MCF7 cells after 48 hrs by […]; settings: MCF7, 48 h; procedure, shortened: as §1
[8] = system: HCT-116; assay: Cytotoxicity against human HCT116 cells after 48 hrs by […]; settings: HCT-116, 48 h; procedure, shortened: as §1
[9] = system: A549; assay: Cytotoxicity against human A549 cells after 48 hrs by […]; settings: A549, 48 h; procedure, shortened: as §1
[10] = Cytotoxicity against human T24 cells after 48 hrs by […]; settings: T-24, 48 h; procedure, shortened: as §1

SMILES | IC50 [1] [µM] | inhibition [2] | inhibition [3] | inhibition [4] | inhibition [5] | inhibition [6] | IC50 [7] [µM] | IC50 [8] [µM] | IC50 [9] [µM] | IC50 [10] [µM]
C=C[C@@H]1C(=C)CC[C@H]2[C@H]1C[C@H]1OC(=O)[C@@]3(C)[C@H](O)CC[C@@]2(C)[C@@]13O | 50.3 | – | – | – | – | – | – | – | – | –
C=CC1=CC[C@H]2[C@@H](CC(=O)[C@@]3(O)[C@@]4(C)C(=O)O[C@H]4CC[C@]23C)[C@H]1C | – | inactive | inactive | inactive | inactive | inactive | – | – | – | –
C=C[C@@H]1C(=C)CC[C@H]2[C@H]1C[C@H]1OC(=O)[C@@]3(C)[C@H](OC(C)=O)CC[C@@]2(C)[C@@]13O | 43.7 | – | – | – | – | – | 23.4 | 37.3 | 43.6 | 20.7
C=C[C@@H]1C(=C)CC[C@H]2[C@H]1CC(=O)[C@@]1(O)[C@@]3(C)C(=O)O[C@H]3CC[C@]21C | 2.84 | – | – | – | – | – | 7.43 | 6.23 | 7.48 | 4.26

From ChEMBL document CHEMBL3297741, “Cytotoxic cleistanthane and cassane diterpenoids from the entomogenous fungus Paraconiothyrium hawaiiense” (J Nat Prod, 2014)
